In the M2OR odorant receptor database:

Experiments:
Conditions in all cases: stereoisomer not certain
UniProt A2ATE5 = molecular target: T1, UniProt A2ATE5
T1 sequence (whole entry): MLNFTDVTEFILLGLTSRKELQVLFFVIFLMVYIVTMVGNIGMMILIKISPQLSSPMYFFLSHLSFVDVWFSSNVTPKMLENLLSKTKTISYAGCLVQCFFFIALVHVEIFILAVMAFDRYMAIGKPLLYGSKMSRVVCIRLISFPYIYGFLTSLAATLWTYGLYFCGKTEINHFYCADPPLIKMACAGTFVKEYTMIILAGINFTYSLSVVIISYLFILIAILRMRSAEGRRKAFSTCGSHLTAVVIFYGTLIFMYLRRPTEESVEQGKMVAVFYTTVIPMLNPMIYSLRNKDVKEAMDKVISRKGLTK
Outline: (§1)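 Assay methods differ from source to source, frequently being transient luciferase assays in mammalian cell lines. For each receptor–molecule pair, the label responsive (active) applies when the original authors judged the measured signal statistically different from baseline, and non-responsive (inactive) applies otherwise.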

UniProt A2AVB0 = molecular target: T2, UniProt A2AVB0
T2 sequence (whole entry): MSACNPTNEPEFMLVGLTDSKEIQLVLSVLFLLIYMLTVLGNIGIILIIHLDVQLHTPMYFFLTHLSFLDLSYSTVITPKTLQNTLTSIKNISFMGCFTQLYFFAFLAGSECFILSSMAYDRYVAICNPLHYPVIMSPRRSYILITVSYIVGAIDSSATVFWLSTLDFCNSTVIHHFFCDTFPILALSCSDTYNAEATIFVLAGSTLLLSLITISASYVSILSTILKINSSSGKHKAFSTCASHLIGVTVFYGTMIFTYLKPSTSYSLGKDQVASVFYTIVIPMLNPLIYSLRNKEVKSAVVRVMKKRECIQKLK
Outline: as §1

UniProt A2AVB5 = molecular target: T3, UniProt A2AVB5
T3 sequence (whole entry): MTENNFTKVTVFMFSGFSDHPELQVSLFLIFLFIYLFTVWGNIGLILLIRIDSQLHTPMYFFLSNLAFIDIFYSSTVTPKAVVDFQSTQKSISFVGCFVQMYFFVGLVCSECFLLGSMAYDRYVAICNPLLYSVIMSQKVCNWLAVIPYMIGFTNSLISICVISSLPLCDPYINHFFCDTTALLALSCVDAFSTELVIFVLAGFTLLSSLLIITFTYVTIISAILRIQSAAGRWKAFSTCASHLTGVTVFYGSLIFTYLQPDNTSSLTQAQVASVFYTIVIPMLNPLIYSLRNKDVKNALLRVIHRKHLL
Outline: as §1

UniProt B2RVX8 = molecular target: T4, UniProt B2RVX8
T4 sequence (whole entry): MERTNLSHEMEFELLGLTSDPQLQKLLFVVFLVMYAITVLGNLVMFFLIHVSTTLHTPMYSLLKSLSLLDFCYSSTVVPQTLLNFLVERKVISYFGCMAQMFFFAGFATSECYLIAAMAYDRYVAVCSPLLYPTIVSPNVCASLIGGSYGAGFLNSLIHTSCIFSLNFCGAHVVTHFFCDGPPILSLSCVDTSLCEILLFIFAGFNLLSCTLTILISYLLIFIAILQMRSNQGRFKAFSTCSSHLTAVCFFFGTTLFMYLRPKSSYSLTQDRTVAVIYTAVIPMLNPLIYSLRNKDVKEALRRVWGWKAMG
Outline: as §1

UniProt E9PVX1 = molecular target: T5, UniProt E9PVX1
T5 sequence (whole entry): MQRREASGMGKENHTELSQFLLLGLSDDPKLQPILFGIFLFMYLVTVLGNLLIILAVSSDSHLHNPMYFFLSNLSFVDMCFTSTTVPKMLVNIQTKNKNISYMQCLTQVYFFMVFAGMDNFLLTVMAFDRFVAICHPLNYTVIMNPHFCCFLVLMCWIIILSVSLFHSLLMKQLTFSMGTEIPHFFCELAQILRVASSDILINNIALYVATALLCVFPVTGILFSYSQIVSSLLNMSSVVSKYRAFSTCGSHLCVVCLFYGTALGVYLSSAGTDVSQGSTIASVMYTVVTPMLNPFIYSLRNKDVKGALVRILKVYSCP
Outline: as §1

UniProt E9PZ66 = molecular target: T6, UniProt E9PZ66
T6 sequence (whole entry): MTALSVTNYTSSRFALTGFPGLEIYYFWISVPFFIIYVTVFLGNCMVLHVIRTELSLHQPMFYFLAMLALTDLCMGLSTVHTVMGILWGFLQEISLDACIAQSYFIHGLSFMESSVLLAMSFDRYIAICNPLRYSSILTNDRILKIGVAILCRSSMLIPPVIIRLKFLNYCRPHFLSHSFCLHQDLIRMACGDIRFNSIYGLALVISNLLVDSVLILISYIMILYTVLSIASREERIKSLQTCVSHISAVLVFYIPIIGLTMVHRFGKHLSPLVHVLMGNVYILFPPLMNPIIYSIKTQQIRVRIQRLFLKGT
Outline: as §1

UniProt E9Q4X7 = molecular target: T7, UniProt E9Q4X7
T7 sequence (whole entry): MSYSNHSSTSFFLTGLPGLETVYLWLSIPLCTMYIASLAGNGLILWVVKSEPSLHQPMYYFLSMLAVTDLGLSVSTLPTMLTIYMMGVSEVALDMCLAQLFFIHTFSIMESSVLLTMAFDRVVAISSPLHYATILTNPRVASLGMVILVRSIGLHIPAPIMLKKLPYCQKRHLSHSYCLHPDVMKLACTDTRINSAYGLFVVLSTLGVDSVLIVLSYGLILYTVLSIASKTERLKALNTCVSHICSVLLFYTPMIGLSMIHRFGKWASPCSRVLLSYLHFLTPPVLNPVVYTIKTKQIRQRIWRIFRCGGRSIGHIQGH
Outline: as §1

UniProt E9Q546 = molecular target: T8, UniProt E9Q546
T8 sequence (whole entry): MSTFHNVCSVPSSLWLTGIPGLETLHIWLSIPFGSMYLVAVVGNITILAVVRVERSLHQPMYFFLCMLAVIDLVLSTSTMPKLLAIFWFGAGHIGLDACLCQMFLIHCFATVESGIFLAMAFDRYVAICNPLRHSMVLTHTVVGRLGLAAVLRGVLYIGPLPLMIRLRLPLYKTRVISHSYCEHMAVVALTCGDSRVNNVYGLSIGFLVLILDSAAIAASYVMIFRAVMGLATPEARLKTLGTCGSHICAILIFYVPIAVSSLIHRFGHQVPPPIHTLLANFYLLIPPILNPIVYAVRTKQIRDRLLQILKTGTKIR
Outline: as §1

UniProt E9Q6Z7 = molecular target: T9, UniProt E9Q6Z7
T9 sequence (whole entry): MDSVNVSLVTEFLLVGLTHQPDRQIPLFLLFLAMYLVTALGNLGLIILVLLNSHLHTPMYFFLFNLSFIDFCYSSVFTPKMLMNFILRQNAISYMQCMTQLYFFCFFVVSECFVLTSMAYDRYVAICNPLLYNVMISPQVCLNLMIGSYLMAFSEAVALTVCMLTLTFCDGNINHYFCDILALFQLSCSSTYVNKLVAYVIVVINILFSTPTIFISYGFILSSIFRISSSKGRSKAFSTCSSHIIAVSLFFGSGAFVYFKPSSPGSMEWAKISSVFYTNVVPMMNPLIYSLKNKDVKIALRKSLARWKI
Outline: as §1

UniProt K7N609 = molecular target: T10, UniProt K7N609
T10 sequence (whole entry): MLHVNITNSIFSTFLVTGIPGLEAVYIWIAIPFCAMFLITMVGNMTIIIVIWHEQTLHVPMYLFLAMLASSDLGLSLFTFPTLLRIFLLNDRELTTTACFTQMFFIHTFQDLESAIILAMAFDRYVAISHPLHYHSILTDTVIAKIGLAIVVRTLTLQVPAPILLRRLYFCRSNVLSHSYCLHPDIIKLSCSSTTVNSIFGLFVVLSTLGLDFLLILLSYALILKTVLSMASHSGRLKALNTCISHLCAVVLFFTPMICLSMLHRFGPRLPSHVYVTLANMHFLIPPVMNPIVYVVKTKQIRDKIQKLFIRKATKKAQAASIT
Outline: as §1

UniProt E9PX47 = molecular target: T11, UniProt E9PX47
T11 sequence (whole entry): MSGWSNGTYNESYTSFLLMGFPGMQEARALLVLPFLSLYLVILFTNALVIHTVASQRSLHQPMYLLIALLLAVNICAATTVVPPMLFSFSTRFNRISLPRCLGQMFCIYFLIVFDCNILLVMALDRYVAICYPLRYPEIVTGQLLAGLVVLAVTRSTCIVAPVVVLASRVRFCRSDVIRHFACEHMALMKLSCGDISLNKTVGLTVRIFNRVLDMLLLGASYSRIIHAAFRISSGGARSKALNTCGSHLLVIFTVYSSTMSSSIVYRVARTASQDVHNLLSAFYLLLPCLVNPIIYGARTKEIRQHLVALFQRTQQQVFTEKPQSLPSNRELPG
Outline: as §1

UniProt E9PXN3 = molecular target: T12, UniProt E9PXN3
T12 sequence (whole entry): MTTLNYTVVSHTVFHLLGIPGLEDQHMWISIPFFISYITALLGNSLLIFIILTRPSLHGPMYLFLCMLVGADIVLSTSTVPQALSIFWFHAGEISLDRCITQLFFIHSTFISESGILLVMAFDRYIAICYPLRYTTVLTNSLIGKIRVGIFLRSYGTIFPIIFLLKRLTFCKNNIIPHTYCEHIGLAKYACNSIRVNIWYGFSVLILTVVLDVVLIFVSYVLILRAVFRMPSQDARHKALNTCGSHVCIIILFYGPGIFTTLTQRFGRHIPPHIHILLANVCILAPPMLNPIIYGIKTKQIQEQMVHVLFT
Outline: as §1

| Structure (SMILES) | odorant receptor agonist call (UniProt A2ATE5) | odorant receptor agonist call (UniProt A2AVB0) | odorant receptor agonist call (UniProt A2AVB5) | odorant receptor agonist call (UniProt B2RVX8) | odorant receptor agonist call (UniProt E9PVX1) | odorant receptor agonist call (UniProt E9PZ66) | odorant receptor agonist call (UniProt E9Q4X7) | odorant receptor agonist call (UniProt E9Q546) | odorant receptor agonist call (UniProt E9Q6Z7) | odorant receptor agonist call (UniProt K7N609) | odorant receptor agonist call (UniProt E9PX47) | odorant receptor agonist call (UniProt E9PXN3) |
| --- | --- | --- | --- | --- | --- | --- | --- | --- | --- | --- | --- | --- |
| CCCCCC=O | inactive | inactive | inactive | inactive | inactive | inactive | inactive | inactive | inactive | inactive | – | – |
| C=C(C)C1CCC(C)C(=O)C1 (stereo not given) | inactive | inactive | inactive | inactive | inactive | inactive | inactive | inactive | inactive | inactive | – | – |
| CC(=O)OCC=C(C)C | inactive | inactive | inactive | inactive | inactive | inactive | inactive | inactive | inactive | inactive | – | – |
| CCCCCCCCCC(=O)[O-].[H+] | inactive | inactive | inactive | inactive | inactive | inactive | inactive | active | inactive | inactive | inactive | – |
| CCCCCC1=C(C)CCC1=O | inactive | inactive | inactive | active | inactive | inactive | inactive | inactive | inactive | inactive | – | – |
| CC(C)=CCCC(C)CCO (stereo not given) | inactive | inactive | inactive | inactive | inactive | inactive | inactive | inactive | inactive | inactive | – | – |
| c1ccccc1 | inactive | inactive | inactive | inactive | inactive | inactive | inactive | inactive | inactive | inactive | – | – |
| CCCCCCCCCO | inactive | inactive | inactive | inactive | inactive | inactive | inactive | inactive | inactive | inactive | inactive | inactive |
| CCC(=O)O | inactive | inactive | inactive | inactive | inactive | inactive | inactive | inactive | inactive | inactive | – | – |
| CCCCCC(=O)CC | inactive | inactive | inactive | inactive | inactive | inactive | inactive | inactive | inactive | inactive | – | – |
| CCCCCCOC(C)=O | inactive | inactive | inactive | inactive | inactive | inactive | inactive | inactive | inactive | inactive | – | – |
| CCCCC(C)=O | inactive | inactive | inactive | inactive | inactive | inactive | inactive | inactive | inactive | inactive | – | – |
| CCCCC(=O)O | inactive | inactive | inactive | inactive | inactive | active | inactive | inactive | inactive | inactive | inactive | inactive |
| CCCCCCO | inactive | inactive | inactive | inactive | inactive | inactive | inactive | inactive | inactive | inactive | inactive | inactive |
| CCCCCCCCC(=O)O | inactive | inactive | inactive | inactive | inactive | inactive | inactive | inactive | inactive | inactive | inactive | – |
| CCC(=O)C(=O)CC | inactive | inactive | inactive | inactive | inactive | inactive | inactive | inactive | inactive | inactive | – | – |
| CCCCCCCC(C)=O | inactive | inactive | inactive | inactive | inactive | inactive | inactive | inactive | inactive | inactive | – | – |
| CCCCCCC(C)=O | inactive | inactive | inactive | inactive | inactive | inactive | inactive | inactive | inactive | inactive | – | – |
| O=C(c1ccccc1)c1ccccc1 | inactive | inactive | inactive | inactive | inactive | inactive | inactive | inactive | inactive | inactive | – | – |
| CCCC(=O)C(C)=O | inactive | inactive | inactive | inactive | inactive | inactive | inactive | inactive | inactive | inactive | – | – |
| CCCCCCCO | inactive | inactive | inactive | inactive | inactive | inactive | inactive | inactive | inactive | inactive | inactive | inactive |
| CCOC(=O)C(C)C | inactive | inactive | inactive | inactive | inactive | inactive | inactive | inactive | inactive | inactive | – | – |
| CCCCC(=O)CC | inactive | inactive | inactive | inactive | inactive | inactive | inactive | inactive | inactive | inactive | – | – |
| CCCCCCCCCCO | inactive | inactive | inactive | inactive | inactive | inactive | inactive | inactive | inactive | inactive | – | – |
| CCCCCCCCCS | inactive | inactive | inactive | inactive | inactive | inactive | inactive | inactive | inactive | inactive | – | – |
